This is an account of results in PMC7079113 (Diabetes, Obesity & Metabolism, 2019).

The conditions of data set [1]: LC–MS/MS; for AUCins.0‐6h of M1, geometric mean (90% CI) / AUCins.6‐30h of M1, geometric mean (90% CI): secondary PK endpoint, 87 US IG; for AUCins.0‐6h of M1, geometric mean (90% CI): N = 85 MYL-1501D, 84 EU IG; for AUCins.6‐30h of M1, geometric mean (90% CI): N = 87 MYL-1501D, 86 EU IG.
Data set [2] can be described thus: Single-dose safety and local tolerability. Format: in vivo, patients with type 1 diabetes mellitus (human). As to conditions: for Hypoglycaemic events at various time points after the clamp period: > 30 hours after injection, considered a side effect of the patients' usual insulin treatment; for Number of AEs during or after administration / Patients who experienced AEs during or after administration / Patients who experienced AEs during or after administration, percentage: safety population N = 114. In short, it runs like this: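 Randomised crossover in which each patient received three insulin glargine preparations as single s.c. 0.4 U/kg doses, at visits 5–28 days apart (minimum 5-day washout). Each dose was given under a 30-h automated euglycaemic clamp. Safety and injection-site tolerability were assessed at each visit: AEs, haematology, biochemistry, urinalysis, physical exam, vital signs, ECGs and blood glucose. Hypoglycaemia was graded severe/symptomatic/asymptomatic. Results were summarised descriptively.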

The conditions of data set [3]: ELISA, ratio of treatments vs US IG. On the technique in general: An ELISA detects its analyte on a solid surface through an enzyme-linked reagent.
In the next data set the test system is glucose infusion rate. The experiment in a line: 30-hour automated euglycaemic clamp. It is filed as in vivo, patients with type 1 diabetes mellitus (human). Particulars: for AUCGIR0–6h, geometric mean (90% CI): 0-6 h; for AUCGIR0–6h, geometric mean (90% CI) / AUCGIR6–30h, geometric mean (90% CI): N = 111 MYL-1501D, 111 US IG, 113 EU IG; for AUCGIR6–30h, geometric mean (90% CI): 6-30 h.

The mark [4] stands for this setting: vs US IG, N = 74 (MYL-1501D), 72 (EU IG).
Setting [5] is: secondary PD, vs US IG, N = 111.

Marks after values point to notes of the source that are not given here.

Consider insulin glargine [EU IG], for which, in data set [1] (vs US IG, N = 73 (MYL-1501D), 71 (EU IG)), the “AUCins.0‐6h of M1, geometric LS mean ratio (90% CI) vs US IG” value is reported as 1.06 (0.93–1.20). Further, in data set [1] (setting [4]), the “AUCins.0–30h of M1, geometric LS mean ratio (90% CI) vs US IG” value was 1.01 (0.94–1.08); the “AUCins.6‐30h of M1, geometric LS mean ratio (90% CI) vs US IG” value is given as 1.00 (0.93–1.08); the “Cins.max of M1, geometric LS mean ratio (90% CI) vs US IG” value is reported as 1.02 (0.96–1.08). Besides, in data set [1], the “AUCins.0‐6h of M1, geometric mean (90% CI)” value is 203 (180–229) pmol·h/L and the “AUCins.6‐30h of M1, geometric mean (90% CI)” value is listed as 1088 (1001–1181) pmol·h/L. Further, the “Hypoglycaemic events at various time points after the clamp period” value in data set [2] is “six”. Also, in data set [2] (single s.c. 0.4 U/kg), the Tolerability result is “generally well tolerated”; the “Number of AEs during or after administration” value was determined as 34 AEs; the “Patients who experienced AEs during or after administration” value was 24 patients; the “Patients who experienced AEs during or after administration, percentage” value was found to be 21.1%. Moreover, the “AUCins.0–30h, geometric LS mean ratio (90% CI) vs US IG” value in data set [3] (N = 107) is on record as 1.02 (0.95–1.09). For the same substance, in data set [3] (N = 110), the “Cins.max, geometric LS mean ratio (90% CI) vs US IG” value is 1.00 (0.93–1.08). For the same substance, in the data set on glucose infusion rate (including very low response profiles, linear mixed model, vs US IG, n = 111), the “AUCGIR0–30h (secondary analysis), geometric LS mean ratio (90% CI) vs US IG” value was 0.96 (0.77–1.20) ^e. In addition, the “GIRmax, geometric LS mean ratio (90% CI) vs US IG” value in the data set with glucose infusion rate (primary PD, vs US IG, N = 102) is on record as 0.98 (0.90–1.07). Moreover, in the data set with glucose infusion rate (secondary PD), the “AUCGIR0–6h, geometric mean (90% CI)” value was 72.8 (49.4–107) mg/kg and the “AUCGIR6–30h, geometric mean (90% CI)” value is recorded as 567 (418–769) mg/kg. Besides, in the data set on glucose infusion rate (setting [5]), the “AUCGIR0–6h, geometric LS mean ratio (90% CI) vs US IG” value is reported as 0.82 (0.55–1.23) and the “AUCGIR6–30h, geometric LS mean ratio (90% CI) vs US IG” value is 1.09 (0.79–1.48).

insulin glargine [US IG]: in data set [1], the “AUCins.0‐6h of M1, geometric mean (90% CI)” value is 192 (171–217) pmol·h/L and the “AUCins.6‐30h of M1, geometric mean (90% CI)” value is 1086 (1000–1179) pmol·h/L. For the same substance, the “Hypoglycaemic events at various time points after the clamp period” value in data set [2] was 16. For the same substance, in data set [2] (mild, single s.c. 0.4 U/kg), the Injection site reactions entry was “one”. In addition, in data set [2] (single s.c. 0.4 U/kg), the Tolerability result was “generally well tolerated”; the “Number of AEs during or after administration” value is on record as 34 AEs; the “Patients who experienced AEs during or after administration” value was 20 patients; the “Patients who experienced AEs during or after administration, percentage” value is reported as 17.9%. In the data set on glucose infusion rate (secondary PD), the “AUCGIR0–6h, geometric mean (90% CI)” value was 88.3 (59.7–131) mg/kg and the “AUCGIR6–30h, geometric mean (90% CI)” value is listed as 522 (384–710) mg/kg.
